Measurements of several laboratories.
Protocols differ between the studies behind these lines.
RPS6KB2: Ribosomal protein S6 kinase beta-2 (RPS6KB2, Homo sapiens, UniProt Q9UBS0)
ADORA1: Adenosine receptor A1 (ADORA1, Homo sapiens, UniProt P30542)
AXL: Tyrosine-protein kinase receptor UFO (AXL, Homo sapiens, UniProt P30530)

For `Cc1cc(O)c(-c2ccc([C@@H](C)CN(C)C)cc2)c2c1[nH]c(=O)c1sccc12`, the inhibition was -3.41% (RPS6KB2; enzyme activity, inhibitor; 0.1 µM).
`NC/C(=C\F)COc1cccc(Cn2c(=S)[nH]c(=O)c3[nH]cnc32)c1` has an inhibition of < 50% (ADORA1; ligand displacement, radioligand; 10 µM).
`Cc1cc(F)cc2c(CCC(=O)N[C@@H]3C(=O)NC[C@H]3O)c(-c3ccc(F)cc3)[nH]c12` has an inhibition of 4% (ADORA1; cell-free assay; 10 µM).
With `C1=C/COCc2cc(ccc2OCCN2CCCC2)Nc2nccc(n2)-c2cccc(c2)COC/1` the remaining binding was 100% (Ephrin type-A receptor 4 (EPHA4, Homo sapiens, UniProt P54764); binding; 0.1 µM).
The remaining binding of `CCCCC(=O)Nc1ccc(-c2ccc3ncn(CCC)c(=O)c3c2)cn1` is reported as 86% (Serine/threonine-protein kinase 32A (STK32A, Homo sapiens, UniProt Q8WU08); binding, competition with immobilised ligand; 0.5 µM).
`CC(C)C[C@H](NC(=O)CNC(=O)[C@H](Cc1ccc(O)cc1)NC(=O)[C@H](CO)NC(=O)[C@H](Cc1c[nH]c2ccccc12)NC(=O)[C@H](Cc1c[nH]cn1)NC(=O)[C@@H]1CCC(=O)N1)C(=O)N[C@@H](CCCNC(=N)N)C(=O)N1CCC[C@H]1C(=O)NCC(N)=O` has an Emax of 100% (Gonadotropin-releasing hormone receptor (GNRHR, Homo sapiens, UniProt P30968); inositol phosphate, agonist, TR-FRET; HEK-293T; 1 h).
`CS(=O)(=NC#N)c1ccccc1Nc1nc(Nc2ccnc(CO)c2)ncc1Cl` (stereo not drawn) has a remaining activity of 14.7% (AXL; enzyme activity, inhibitor; 1 µM).
For `CCN1/C(=C/C(C)=O)Sc2ccc(F)cc21`, the inhibition was 2.48% (ADORA1; ligand displacement, radioligand; 10 µM).
`COc1ccc2oc(-c3ccc4nc(N)oc4c3)c/c(=N\c3ccccc3NC(=O)CCN)c2c1` has a remaining binding of 93% (RPS6KB2; binding; 1 µM).
For `COc1nc(-c2cccc(-c3ccccc3)c2C)ccc1CNCCNC(=O)CCCCCCCCCCC(=O)N1CCN(CCNC(=O)c2cc3c(=O)n4cccc(C)c4nc3n(CCc3cccs3)c2=N)CC1`, the Dmax was 53.9% (Programmed cell death 1 ligand 1 (CD274, Homo sapiens, UniProt Q9NZQ7); protein level, degrader, western blot; HL-60; 1 µM).
For `C#Cc1cnc(Nc2ccc(CO)cc2)nc1Nc1ccccc1C(=O)NC`, the remaining activity was 1.65% (AXL; enzyme activity, inhibitor; 1 µM).
`C#Cc1cc(-c2cc(Nc3nc(N[C@@H](C)c4ccc(F)cn4)ncc3Cl)n[nH]2)ccc1C=O` has an inhibition of 17.4% (RAC-gamma serine/threonine-protein kinase (AKT3, Homo sapiens, UniProt Q9Y243); enzyme activity, inhibitor; 0.2 µM).
